Assay results as given in article PMC4703501 (Leukemia, 2015).
“Also recorded” adds a separate entry of the source. Each block holds one compound with its values, some of them ahead of it.

What was measured:
HCT-15 = test: GI50 growth inhibition assay; assay type: cell-based; conditions: Homo sapiens, HCT-15, 96 h
How it was run: (§1)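 Cell lines were grown in DMEM or RPMI with 10% FBS and pen-strep at 37°C, 5% CO₂, and were mycoplasma-negative. Cells were seeded at 2.5×10³ per 0.1 ml per well, and test compound was added 24 hrs later at the indicated concentrations. Viable cells were measured by resazurin (Cell Titer Blue) read-out 96 hrs post-treatment in duplicate wells.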

[1] = test system: exponentially growing Z138 cells; test: p65; assay type: cell-based, human; conditions: 24 hrs
How it was run: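 Exponentially growing Z138 cells were exposed to test compound. Whole-cell extracts were probed by western blot for p65 (NF-kB) phosphorylation.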

[2] = test system: Granta 519 and Z138C cells; test: apoptosis markers; assay type: cell-based, human; conditions: for PARP cleavage at lower concentrations: 72–96 hrs incubation, data not shown
How it was run: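 Granta 519 and Z138C cells were treated with test compound, then lysed in NP-40 buffer. Western blots on nitrocellulose assessed full-length caspases 3, 7 and 9 and PARP cleavage as apoptosis markers.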

Z138C cells = test: cell cycle distribution, propidium iodide flow cytometry; assay type: cell-based, human; conditions: 24 hours; for accumulation of cells in the sub-G1 phase: for ON123300 at higher concentrations
How it was run: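 Z138C cells were treated with DMSO or increasing concentrations of test compound for 24 hours. They were then ethanol-fixed, PBS-washed and stained with RNase plus propidium iodide at 37°C for 20 min. DNA content was measured by flow cytometry to assign cell-cycle phases.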

CDK5 = CDK5 (Homo sapiens, UniProt Q00535); test: in vitro kinase assay; assay type: biochemical; conditions: data not shown
MDA-MB-231 = test: GI50 growth inhibition assay; assay type: cell-based; conditions: Homo sapiens, MDA-MB-231, 96 h
How it was run: as §1

SW480 = test: GI50 growth inhibition assay; assay type: cell-based; conditions: Homo sapiens, SW480, 96 h
How it was run: as §1

Z138C xenograft = test: Z138C tumor xenograft assay; assay type: in vivo, nu/nu mice
MIA-PaCa-2 = test: GI50 growth inhibition assay; assay type: cell-based; conditions: Homo sapiens, MIA PaCa-2, 96 h
How it was run: (§2)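 Cells from ATCC were grown in DMEM or RPMI with 10% FBS and penicillin-streptomycin at 37°C, humidified, 5% CO₂, and tested mycoplasma-negative. They were seeded at 2.5×10³ cells per 0.1 ml per well. Test compound was added 24 hrs after plating at a range of concentrations. Viable cells were measured by Cell Titer Blue from duplicate wells 96 hrs after treatment.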

CDK8 = CDK8 (Homo sapiens, UniProt P49336); test: in vitro kinase assay; assay type: biochemical; conditions: data not shown
HeLa cells = test: TNF-α induced p65 NF-kB phosphorylation western blot; assay type: cell-based, human; conditions: 5ng/ml TNF-α for 5 min after treatment
How it was run: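 Positive-control system: HeLa cells were pretreated with test compound, then stimulated with 5ng/ml TNF-α for 5 min. Phospho-p65 NF-kB was assessed by western blot of whole-cell extracts.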

GRANTA-519 = test: GI50 growth inhibition assay; assay type: cell-based; conditions: Homo sapiens, Granta-519, 96 h
How it was run: as §1

[3] = previous studies; cited from earlier work
SNU-398 = test: GI50 growth inhibition assay; assay type: cell-based; conditions: Homo sapiens, SNU-398, 96 h
How it was run: as §1

CDK1 = CDK1 (Homo sapiens, UniProt P06493); test: in vitro kinase assay; assay type: biochemical; conditions: data not shown
[4] = test system: Granta 519 and Z138C cells; test: PI3K/AKT/mTOR pathway western blot; assay type: cell-based, human; conditions: 24 hours
How it was run: (§3)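 Granta 519 and Z138C cells (RPMI or DMEM, 10% FBS, pen-strep, 37°C, 5% CO₂) received vehicle or increasing concentrations of test compound for 24 hours. Whole-cell extracts were made in NP-40 lysis buffer (Tris pH 7.4, NaF, Na₃VO₄), run on SDS-PAGE and blotted to nitrocellulose. Detection used infrared imaging, GAPDH was the loading control, and 4 independent experiments were done.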

[5] = test system: primary patient-derived MCL cells (MEM1 ibrutinib-sensitive, MEM2 ibrutinib-resistant); test: Annexin V staining of primary patient-derived MCL; assay type: cell-based, human; conditions: 5µM ON123300; 24 hrs (legend: 18 hrs)
How it was run: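 Patient MCL specimens (lymph node or peripheral blood) made into single-cell suspensions and cryopreserved in 90% FBS/10% DMSO in liquid nitrogen. Cells exposed to the indicated concentrations of test compound for 18 hrs. Apoptosis read as FITC-Annexin V staining by flow cytometry.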

CDK2 = CDK2 (Homo sapiens, UniProt P24941); test: in vitro kinase assay; assay type: biochemical; conditions: data not shown
Z138C = test: GI50 growth inhibition assay; assay type: cell-based; conditions: Homo sapiens, 96 h
How it was run: as §2

SNU-5 = test: GI50 growth inhibition assay; assay type: cell-based; conditions: Homo sapiens, SNU-5, 96 h
How it was run: as §1

[6] = test system: primary patient-derived MCL cells (MEM1, MEM2); test: Rb and AKT pathway western blot in primary MCL; assay type: cell-based, human; conditions: both primary MCL samples, 18 hrs
How it was run: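 Red cells were removed from primary MCL samples with ammonium chloride. Cells were then treated with increasing concentrations of test compound for 18 hrs and lysed in RIPA buffer (25mM Tris-HCl pH 7.5, 150mM NaCl, 1% NP40, 1% SDS, phosphatase inhibitors). […], nitrocellulose transfer and infrared imaging.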

[7] = test system: Granta 519 and Z138C cells; test: CDK4/CYCLIN D/Rb pathway western blot; assay type: cell-based, human; conditions: 24 hours; for phosphorylation of pRb and p130: increasing concentrations
How it was run: as §3

MDA-MB-157 = test: GI50 growth inhibition assay; assay type: cell-based; conditions: Homo sapiens, MDA-MB-157, 96 h
How it was run: as §1

COLO-205 = test: GI50 growth inhibition assay; assay type: cell-based; conditions: Homo sapiens, COLO 205, 96 h
How it was run: as §1

[8] = plasma level pharmacokinetics; assay type: in vivo, CD-1 mice; conditions: for area under the curve (AUC) as molar concentration / area under the curve (AUC): plasma
How it was run: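 Female CD-1 mice (10–12 weeks) received 50mg/kg test compound dissolved in water, ip or by oral gavage. Sampling was at 10, 30 min and 1, 2, 4, 8 h, n=2 per time point, with heart-puncture blood into heparin/EDTA tubes. Plasma was analysed by LC/MS, and AUC was calculated by the trapezoidal rule.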

[9] = maximum tolerated dose study; assay type: in vivo, CD-1 mice
How it was run: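 Female CD-1 mice (10–12 weeks), n=3 per group, were used. One arm received a single ip dose of 100 or 200 mg/kg, with toxicity signs and body weight followed for 7 days. The other arm received 200mg/kg ip for 5 consecutive days, followed for 10 days.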

DLD-1 = test: GI50 growth inhibition assay; assay type: cell-based; conditions: Homo sapiens, DLD-1, 96 h
How it was run: as §1

MCL cell lines = test: GI50 assays, MCL cell lines versus other tumor types; assay type: cell-based, human; conditions: over a 96 hr period
How it was run: as §1

[10] = test system: Granta 519 and Z138 cell lines; test: MAP kinase pathway; assay type: cell-based, human; conditions: 24 hrs
BT-474 = test: GI50 growth inhibition assay; assay type: cell-based; conditions: Homo sapiens, BT-474, 96 h
How it was run: as §2

BT-20 = test: GI50 growth inhibition assay; assay type: cell-based; conditions: Homo sapiens, BT-20, 96 h
How it was run: as §1

mantle cell lymphoma = conditions: Phase I trial, patients with refractory disease; cited from earlier work
ARK5 = ARK5 (Homo sapiens, UniProt O60285); test: in vitro kinase assay, recombinant protein; assay type: biochemical
How it was run: (§4)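 Recombinant kinases were incubated with the indicated concentrations of test compound in in vitro kinase assays. Activity values were plotted against log drug concentration. IC50 came from sigmoidal non-linear regression with variable slope.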

PI3K-δ = PI3K-δ (Homo sapiens, UniProt O00329); test: in vitro kinase assay, recombinant protein; assay type: biochemical
How it was run: as §4

Sequence of PI3K-δ (O00329 whole entry): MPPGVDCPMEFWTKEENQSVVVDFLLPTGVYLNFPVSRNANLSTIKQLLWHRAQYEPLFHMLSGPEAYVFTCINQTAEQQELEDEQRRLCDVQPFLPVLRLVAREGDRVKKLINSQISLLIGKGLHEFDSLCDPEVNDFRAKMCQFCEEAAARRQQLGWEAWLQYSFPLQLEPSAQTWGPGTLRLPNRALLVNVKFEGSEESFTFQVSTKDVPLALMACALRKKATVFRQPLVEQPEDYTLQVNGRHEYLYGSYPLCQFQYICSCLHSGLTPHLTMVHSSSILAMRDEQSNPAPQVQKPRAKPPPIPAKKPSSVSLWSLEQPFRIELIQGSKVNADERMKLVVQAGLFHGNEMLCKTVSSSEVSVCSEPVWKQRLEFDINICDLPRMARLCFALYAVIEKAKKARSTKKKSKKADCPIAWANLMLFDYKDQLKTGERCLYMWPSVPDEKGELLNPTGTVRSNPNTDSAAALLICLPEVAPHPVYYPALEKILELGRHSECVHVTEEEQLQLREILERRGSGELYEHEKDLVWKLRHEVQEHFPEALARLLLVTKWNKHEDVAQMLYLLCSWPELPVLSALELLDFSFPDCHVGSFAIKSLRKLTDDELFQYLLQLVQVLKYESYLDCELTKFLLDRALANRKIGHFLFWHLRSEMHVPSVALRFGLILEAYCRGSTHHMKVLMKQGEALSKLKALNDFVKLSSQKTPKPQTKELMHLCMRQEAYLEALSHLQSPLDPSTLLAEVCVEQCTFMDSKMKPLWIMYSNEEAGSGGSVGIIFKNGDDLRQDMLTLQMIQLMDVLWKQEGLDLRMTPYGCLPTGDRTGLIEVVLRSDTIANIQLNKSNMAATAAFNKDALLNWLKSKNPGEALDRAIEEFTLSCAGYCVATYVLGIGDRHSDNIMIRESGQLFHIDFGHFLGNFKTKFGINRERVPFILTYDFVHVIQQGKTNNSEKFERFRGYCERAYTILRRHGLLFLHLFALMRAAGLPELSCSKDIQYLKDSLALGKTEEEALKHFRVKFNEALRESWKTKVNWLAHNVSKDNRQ
Sequence of PI3K-δ (P27986 whole entry partner): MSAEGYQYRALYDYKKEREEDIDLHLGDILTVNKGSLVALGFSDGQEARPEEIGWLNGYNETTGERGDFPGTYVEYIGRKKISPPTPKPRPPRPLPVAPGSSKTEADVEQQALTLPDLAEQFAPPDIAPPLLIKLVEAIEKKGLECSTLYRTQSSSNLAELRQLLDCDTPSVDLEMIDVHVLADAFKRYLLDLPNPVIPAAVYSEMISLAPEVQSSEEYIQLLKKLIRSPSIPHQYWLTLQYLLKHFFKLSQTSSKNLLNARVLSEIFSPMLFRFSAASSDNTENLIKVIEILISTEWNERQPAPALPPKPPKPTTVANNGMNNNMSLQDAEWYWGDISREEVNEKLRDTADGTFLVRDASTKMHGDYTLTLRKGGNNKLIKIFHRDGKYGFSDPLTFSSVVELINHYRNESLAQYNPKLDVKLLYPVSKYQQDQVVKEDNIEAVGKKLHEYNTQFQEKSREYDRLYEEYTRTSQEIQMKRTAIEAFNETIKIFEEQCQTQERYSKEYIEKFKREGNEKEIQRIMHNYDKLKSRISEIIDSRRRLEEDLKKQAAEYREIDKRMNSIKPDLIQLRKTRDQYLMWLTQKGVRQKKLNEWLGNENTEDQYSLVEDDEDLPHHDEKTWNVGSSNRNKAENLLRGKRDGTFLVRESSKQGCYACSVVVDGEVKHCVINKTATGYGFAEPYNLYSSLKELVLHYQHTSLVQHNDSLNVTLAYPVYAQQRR
Sequence of CDK5 (Q00535 whole entry): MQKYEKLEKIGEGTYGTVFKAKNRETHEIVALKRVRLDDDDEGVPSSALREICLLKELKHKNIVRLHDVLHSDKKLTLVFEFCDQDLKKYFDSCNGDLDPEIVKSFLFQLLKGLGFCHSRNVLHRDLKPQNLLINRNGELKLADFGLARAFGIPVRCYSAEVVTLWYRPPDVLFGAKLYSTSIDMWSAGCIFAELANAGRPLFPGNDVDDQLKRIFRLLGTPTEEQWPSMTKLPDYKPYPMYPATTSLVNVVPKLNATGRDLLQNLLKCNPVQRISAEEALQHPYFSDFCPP
Sequence of CDK5 (Q15078 99-307 partner limits assumed): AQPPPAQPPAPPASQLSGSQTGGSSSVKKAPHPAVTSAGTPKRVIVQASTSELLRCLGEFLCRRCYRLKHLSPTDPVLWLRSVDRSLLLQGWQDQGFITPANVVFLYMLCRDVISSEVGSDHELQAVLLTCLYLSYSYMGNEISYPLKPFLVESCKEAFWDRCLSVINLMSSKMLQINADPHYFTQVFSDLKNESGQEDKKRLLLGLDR
Sequence of ARK5 (O60285 whole entry): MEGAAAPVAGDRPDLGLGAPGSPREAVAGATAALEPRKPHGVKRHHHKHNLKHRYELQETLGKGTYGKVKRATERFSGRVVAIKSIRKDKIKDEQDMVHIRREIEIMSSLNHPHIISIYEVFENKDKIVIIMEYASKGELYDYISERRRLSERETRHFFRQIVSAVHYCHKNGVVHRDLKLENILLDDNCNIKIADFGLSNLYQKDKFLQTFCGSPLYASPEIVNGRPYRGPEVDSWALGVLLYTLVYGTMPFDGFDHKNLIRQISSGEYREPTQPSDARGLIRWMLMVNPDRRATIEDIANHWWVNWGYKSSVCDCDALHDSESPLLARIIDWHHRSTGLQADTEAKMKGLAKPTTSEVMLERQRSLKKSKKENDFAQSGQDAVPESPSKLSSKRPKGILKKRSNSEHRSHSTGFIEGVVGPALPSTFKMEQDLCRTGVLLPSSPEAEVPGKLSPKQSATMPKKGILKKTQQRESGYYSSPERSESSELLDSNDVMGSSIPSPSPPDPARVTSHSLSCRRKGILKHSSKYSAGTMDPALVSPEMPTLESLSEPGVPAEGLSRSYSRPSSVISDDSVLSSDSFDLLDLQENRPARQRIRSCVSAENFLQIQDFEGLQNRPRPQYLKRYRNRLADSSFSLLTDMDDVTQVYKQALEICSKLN
Sequence of CDK8 (P49336 whole entry): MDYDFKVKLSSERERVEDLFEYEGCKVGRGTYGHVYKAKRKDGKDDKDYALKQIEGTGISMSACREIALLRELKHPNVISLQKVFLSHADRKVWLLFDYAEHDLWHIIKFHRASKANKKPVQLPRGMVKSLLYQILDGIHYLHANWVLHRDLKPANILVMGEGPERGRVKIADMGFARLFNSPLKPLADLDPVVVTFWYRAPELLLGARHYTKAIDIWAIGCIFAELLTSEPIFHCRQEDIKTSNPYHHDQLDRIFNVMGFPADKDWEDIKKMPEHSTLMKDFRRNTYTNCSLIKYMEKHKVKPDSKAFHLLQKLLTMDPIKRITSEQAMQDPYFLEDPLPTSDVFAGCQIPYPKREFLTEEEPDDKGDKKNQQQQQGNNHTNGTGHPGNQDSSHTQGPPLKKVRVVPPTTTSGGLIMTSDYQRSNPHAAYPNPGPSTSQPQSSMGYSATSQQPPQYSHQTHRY
Sequence of CDK8 (P24863 whole entry partner): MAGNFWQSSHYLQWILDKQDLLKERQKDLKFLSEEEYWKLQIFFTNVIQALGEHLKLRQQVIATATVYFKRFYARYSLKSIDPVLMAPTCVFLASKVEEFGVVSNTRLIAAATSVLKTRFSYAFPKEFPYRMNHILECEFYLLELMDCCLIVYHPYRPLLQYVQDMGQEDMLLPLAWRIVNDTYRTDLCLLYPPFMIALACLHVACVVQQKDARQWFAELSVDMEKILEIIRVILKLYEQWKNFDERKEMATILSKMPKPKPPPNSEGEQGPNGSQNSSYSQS
Sequence of CDK1 (P06493 whole entry): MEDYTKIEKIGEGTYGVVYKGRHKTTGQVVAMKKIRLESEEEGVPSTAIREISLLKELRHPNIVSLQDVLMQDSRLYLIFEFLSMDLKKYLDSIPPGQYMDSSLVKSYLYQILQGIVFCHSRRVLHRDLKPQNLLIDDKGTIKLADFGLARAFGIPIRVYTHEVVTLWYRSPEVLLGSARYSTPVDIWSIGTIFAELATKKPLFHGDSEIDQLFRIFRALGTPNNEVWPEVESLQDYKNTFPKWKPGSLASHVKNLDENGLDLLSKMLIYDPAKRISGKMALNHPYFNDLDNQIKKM
Sequence of CDK1 (P14635 whole entry, further chain): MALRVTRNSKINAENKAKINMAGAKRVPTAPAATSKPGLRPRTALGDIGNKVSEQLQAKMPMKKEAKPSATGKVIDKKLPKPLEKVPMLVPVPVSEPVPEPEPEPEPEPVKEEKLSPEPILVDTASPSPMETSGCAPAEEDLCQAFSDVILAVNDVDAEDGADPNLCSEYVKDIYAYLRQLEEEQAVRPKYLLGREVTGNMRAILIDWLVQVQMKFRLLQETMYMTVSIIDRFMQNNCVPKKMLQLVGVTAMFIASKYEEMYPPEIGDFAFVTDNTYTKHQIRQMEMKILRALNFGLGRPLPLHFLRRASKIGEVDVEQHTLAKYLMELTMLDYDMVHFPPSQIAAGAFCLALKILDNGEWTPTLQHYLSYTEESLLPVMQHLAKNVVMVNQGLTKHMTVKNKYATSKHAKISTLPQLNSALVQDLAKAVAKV

Compound: CN1CCN(c2ccc(Nc3ncc4cc(C#N)c(=O)n(C5CCCC5)c4n3)cc2)CC1 [ON123300, 8-cyclopentyl-2-[4-(4-methyl-piperazin-1-yl)-phenylamino]-7-oxo-7,8-dihydro-pyrid o[2,3-d]pyrimidine-6-carbonitrile]
- GI50 (HCT-15): 400 nM
- phosphorylation status of p65 (NF-kB) [1]: no change
- PARP cleavage at lower concentrations [2]: readily resulted in PARP cleavage
- concentration at which PARP cleavage is seen ([2]; 24 hrs): greater than or equal to 2.5 µM
- levels of full-length caspases 3, 7 and 9 ([2]; 24 hrs): decreases in the levels of full-length forms of caspases 3, 7 and 9
- concentrations at which cells accumulated in the G1 phase (Z138C cells): 0.1 to 1.0 µM
- accumulation of cells in the sub-G1 phase (Z138C cells): eventually accumulated in the sub-G1 phase
- inhibitory activity against CDK5 (CDK5): little inhibitory activity
- GI50 (MDA-MB-231): 200 nM
- GI50 (SW480): 100 nM
- total body weights (Z138C xenograft; 100mg/kg daily treatment): did not cause a significant reduction
- tumor growth (Z138C xenograft; 100mg/kg daily, ip, 2-week period, p<0.05): significantly inhibited; also recorded: markedly inhibited tumor growth
- GI50 (MIA-PaCa-2): 250 nM
- inhibitory activity against CDK8 (CDK8): little inhibitory activity
- phosphorylation status of p65 (HeLa cells): little or no effect
- GI50 (GRANTA-519): 35 nM
- blood-brain barrier crossing [3]: readily crosses the blood-brain barrier
- GI50 (SNU-398): 300 nM
- inhibitory activity against CDK1 (CDK1): little inhibitory activity
- AKT Ser473 phosphorylation [4]: inhibition of AKT Ser473 phosphorylation
- FOXO1 phosphorylation [4]: inhibition of FOXO1 phosphorylation
- mTOR phosphorylation at Ser2481 [4]: inhibition of mTOR phosphorylation at Ser2481
- phosphorylation of 4EBP1 and S6RB [4]: inhibited
- cells stained Annexin V+ [5]: ~100%
- inhibitory activity against CDK2 (CDK2): little inhibitory activity
- GI50 (Z138C): 25 nM
- GI50 (SNU-5): 200 nM
- levels of Rb and AKT phosphorylation [6]: reductions in the levels of Rb and AKT phosphorylation
- phosphorylation of S6RB [6]: inhibited
- levels of CDK4 and CDK2 [7]: unaffected
- p21 levels [7]: loss of p21 levels
- levels of CYCLIN D1 ([7]; as a function of concentration): declined
- phosphorylation of pRb and p130 [7]: inhibited the phosphorylation of pRb and p130
- GI50 (MDA-MB-157): 250 nM
- GI50 (COLO-205): 200 nM
- oral bioavailability ([8]; mice): orally bio-available
- area under the curve (AUC) as molar concentration ([8]; 50mg/kg ip): 16.71 µM/ml/hr
- area under the curve (AUC) ([8]; 50mg/kg ip injection): 7.18 µg/mL/h
- area under the curve (AUC) ([8]; 50mg/kg oral gavage (po)): 2.78 µg/mL/h
- area under the curve (AUC) as molar concentration ([8]; 50mg/kg po): 6.47 µM/ml/hr
- survival rate ([9]; 200mg/kg ip for 5 consecutive days, at least 10 days post-administration): 100%
- signs of toxicity ([9]; 200mg/kg ip for 5 consecutive days, data not shown): did not exhibit any signs of toxicity
- toxicity ([9]; mice, administered orally or intraperitoneally): minimally toxic
- survival rate ([9]; single ip dose 100 or 200 mg/kg, 7 days): 100%
- signs of toxicity and body weights ([9]; single ip dose 100 or 200 mg/kg, monitored 7 days): No signs of toxicity or weight loss
- GI50 (DLD-1): 100 nM
- concentrations inducing growth arrest and cell death (MCL cell lines): 25 to 50 nM
- phosphorylation status of MEK or ERK kinases [10]: neither ON123300 nor PD0332991 has any effect
- GI50 (BT-474): 250 nM
- GI50 (BT-20): 100 nM

Compound: CC[C@H](Nc1ncnc2[nH]cnc12)c1nc2cccc(F)c2c(=O)n1-c1ccccc1 [idelalisib]
- efficacy as a single agent (mantle cell lymphoma): modestly effective

- IC50 (ARK5): > 5000 nM
- IC50 (PI3K-δ): > 10000 nM
- inhibitory activity against PI3K-δ (PI3K-δ; in vitro kinase assay): failed to show any inhibitory activity
Compound: CC(=O)c1c(C)c2cnc(Nc3ccc(N4CCNCC4)cn3)nc2n(C2CCCC2)c1=O [PD0332991, reference compound]
- phosphorylation status of p65 (NF-kB) [1]: no change
- PARP cleavage at lower concentrations [2]: did not show any PARP cleavage
- evidence of apoptosis (PARP cleavage, caspases) ([2]; 24 hrs, increasing concentrations): no evidence of apoptosis
- accumulation of cells in the sub-G1 phase (Z138C cells): little or no accumulation of cells in the sub-G1 phase
- accumulation of cells in the G1 phase (Z138C cells; increasing concentrations): rapid accumulation of the cells in the G1 phase
- phosphorylation status of p65 (HeLa cells): little or no effect
- phosphorylation status of AKT, mTOR, 4EBP1 and S6 ribosomal protein (S6RB) [4]: no discernable change
- levels of CDK4 and CDK2 [7]: unaffected
- p21 levels [7]: not readily seen
- phosphorylation of pRb and p130 [7]: inhibited the phosphorylation of pRb and p130
- phosphorylation status of MEK or ERK kinases [10]: neither ON123300 nor PD0332991 has any effect
